Results as given in ChEMBL document CHEMBL4041524, “Synthesis and Characterization of a Novel γ-Aminobutyric Acid Type A (GABAA) Receptor Ligand That Combines Outstanding Metabolic Stability, Pharmacokinetics, and Anxiolytic Efficacy” (J Med Chem, 2016).
Calls of active or inactive are those of the source. No cut-off for these calls is given here.

Columns and labels:
Rattus norvegicus [1] = assay: Toxicity in water-deprived Sprague-Dawley rat assessed as effect on water drinking time during nonpunished period at 20 mg/kg, po by Vogel conflict test; type: organism-based; conditions: in vivo
Method in brief: (§1)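 Water-deprived male Sprague-Dawley rats (n = 6–8) drank during unpunished and punished periods, with licking suppressed by mild shock in punished periods. Compounds were given 30 min before testing. Analysis was ANOVA with Dunnett's test.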

[2] = target: T1, GABA-A receptor; alpha-5/beta-3/gamma-2 (Homo sapiens) (UniProt P18507+P28472+P31644); assay: Modulation of recombinant GABA alpha5beta3gamma2 receptor (unknown origin) expressed in Xenopus laevis oocytes assessed as change in GABA-induced EC(3 to 6) current at 1 uM by two-electrode voltage clamp assay; type: cell-based
Method in brief: (§2)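 Xenopus laevis oocytes expressing α1, α2, α3 or α5 β3γ2 GABAARs were recorded by two-electrode voltage clamp. Modulation of the GABA EC3-6 current (taken as 100%) was tested at 100 nM, 1 μM and 10 μM in the same cells. Values are mean ± SEM, n = 3–4.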

[3] = target: T1, GABA-A receptor; alpha-5/beta-3/gamma-2 (Homo sapiens); assay: Modulation of recombinant GABA alpha5beta3gamma2 receptor (unknown origin) expressed in Xenopus laevis oocytes assessed as change in GABA-induced EC(3 to 6) current at 10 uM by two-electrode voltage clamp assay; type: cell-based; method in brief: as §2
[4] = target: T2, GABA-A receptor; alpha-3/beta-3/gamma-2 (Homo sapiens) (UniProt P18507+P28472+P34903); assay: Modulation of recombinant GABA alpha3beta3gamma2 receptor (unknown origin) expressed in Xenopus laevis oocytes assessed as change in GABA-induced EC(3 to 6) current at 1 uM by two-electrode voltage clamp assay; type: cell-based; method in brief: as §2
Mus musculus [5] = assay: Toxicity in Swiss mouse assessed as change in motor coordination by measuring number of falls from the rotating rod at 30 mg/kg, ip administered 30 mins prior to testing measured for 2 mins by rotarod test relative to control; type: organism-based; conditions: in vivo
Method in brief: (§3)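 The same mice used for marble burying were placed on a rotarod at 4 r.p.m. for 2 min. No fall was scored success, one fall partial, and two falls failure.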

[6] = target: T3, GABA-A receptor; alpha-1/beta-3/gamma-2 (Homo sapiens) (UniProt P14867+P18507+P28472); assay: Modulation of recombinant GABA alpha1beta3gamma2 receptor (unknown origin) expressed in Xenopus laevis oocytes assessed as change in GABA-induced EC(3 to 6) current by two-electrode voltage clamp assay; type: cell-based; method in brief: as §2
Liver [7] = assay: Metabolic stability in rat liver microsomes assessed as compound remaining at 4 uM measured after 30 mins in presence of NADPH by LC-MS/MS analysis; type: ADME, microsome; conditions: 0.5 h
Method in brief: (§4)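 Human, mouse or rat liver microsomes were incubated with compound at 4 μM final for 30 min at 37 °C (n = 1). Percent of parent remaining was quantified by LC-MS/MS.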

[8] = Drug uptake in Sprague-Dawley rat brain at 10 mg/kg, po measured after 120 mins by LC-MS/MS analysis; type: ADME, organism-based; conditions: read-out: Drug uptake
Method in brief: (§5)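 Sprague-Dawley rats (n = 3 per time point) were given 10 mg/kg p.o. Total plasma concentrations were taken at 15, 30, 60 and 120 min. Brain levels of the dosed ligand and of the carboxylic acid metabolite were taken at 60 or 120 min.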

Mus musculus [9] = assay: Anxiolytic-like activity in Swiss Webster mouse marble burying model of anxiety assessed as suppression of marble burying activity at 30 mg/kg, ip administered 30 mins prior to test relative to vehicle-control; type: functional, organism-based
Method in brief: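 Male NIH Swiss Webster mice (n = 10) received vehicle or compound at 10 or 30 mg/kg i.p. 30 min before marble burying testing. Sedation-like behaviour was noted by observation. Analysis was ANOVA with Dunnett's test vs vehicle.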

[10] = target: T4, GABA-A receptor; alpha-2/beta-3/gamma-2 (Homo sapiens) (UniProt P18507+P28472+P47869); assay: Modulation of recombinant GABA alpha2beta3gamma2 receptor (unknown origin) expressed in Xenopus laevis oocytes assessed as change in GABA-induced EC(3 to 6) current by two-electrode voltage clamp assay; type: cell-based; method in brief: as §2
Brain = assay: Drug metabolism in Sprague-Dawley rat brain assessed as (E)-8-ethynyl-6-(pyridin-2-yl)-4H-benzo[f]imidazo[1,5-a][1,4]diazepine-3-carboxylic acid formation at 10 mg/kg, po measured after 120 mins by LC-MS/MS analysis; type: ADME, organism-based; conditions: in vivo, 2 h; method in brief: as §5
[11] = target: T2, GABA-A receptor; alpha-3/beta-3/gamma-2 (Homo sapiens); assay: Modulation of recombinant GABA alpha3beta3gamma2 receptor (unknown origin) expressed in Xenopus laevis oocytes assessed as change in GABA-induced EC(3 to 6) current at 100 nM by two-electrode voltage clamp assay; type: cell-based; method in brief: as §2
[12] = target: T2, GABA-A receptor; alpha-3/beta-3/gamma-2 (Homo sapiens); assay: Modulation of recombinant GABA alpha3beta3gamma2 receptor (unknown origin) expressed in Xenopus laevis oocytes assessed as change in GABA-induced EC(3 to 6) current by two-electrode voltage clamp assay; type: cell-based; method in brief: as §2
[13] = target: T3, GABA-A receptor; alpha-1/beta-3/gamma-2 (Homo sapiens); assay: Modulation of recombinant GABA alpha1beta3gamma2 receptor (unknown origin) expressed in Xenopus laevis oocytes assessed as change in GABA-induced EC(3 to 6) current at 10 uM by two-electrode voltage clamp assay; type: cell-based; method in brief: as §2
[14] = Total plasma concentration in Sprague-Dawley rat at 10 mg/kg, po measured after 60 mins by LC-MS/MS analysis; type: ADME, organism-based; method in brief: as §5
[15] = target: T3, GABA-A receptor; alpha-1/beta-3/gamma-2 (Homo sapiens); assay: Modulation of recombinant GABA alpha1beta3gamma2 receptor (unknown origin) expressed in Xenopus laevis oocytes assessed as change in GABA-induced EC(3 to 6) current at 1 uM by two-electrode voltage clamp assay; type: cell-based; method in brief: as §2
[16] = Total plasma concentration in Sprague-Dawley rat at 10 mg/kg, po measured after 120 mins by LC-MS/MS analysis; type: ADME, organism-based; method in brief: as §5
[17] = target: T4, GABA-A receptor; alpha-2/beta-3/gamma-2 (Homo sapiens); assay: Modulation of recombinant GABA alpha2beta3gamma2 receptor (unknown origin) expressed in Xenopus laevis oocytes assessed as change in GABA-induced EC(3 to 6) current at 1 uM by two-electrode voltage clamp assay; type: cell-based; method in brief: as §2
Liver [18] = assay: Metabolic stability in mouse liver microsomes assessed as compound remaining at 4 uM measured after 30 mins in presence of NADPH by LC-MS/MS analysis; type: ADME, microsome; conditions: 0.5 h; method in brief: as §4
[19] = target: T4, GABA-A receptor; alpha-2/beta-3/gamma-2 (Homo sapiens); assay: Modulation of recombinant GABA alpha2beta3gamma2 receptor (unknown origin) expressed in Xenopus laevis oocytes assessed as change in GABA-induced EC(3 to 6) current at 10 uM by two-electrode voltage clamp assay; type: cell-based; method in brief: as §2
[20] = target: T1, GABA-A receptor; alpha-5/beta-3/gamma-2 (Homo sapiens); assay: Modulation of recombinant GABA alpha5beta3gamma2 receptor (unknown origin) expressed in Xenopus laevis oocytes assessed as change in GABA-induced EC(3 to 6) current by two-electrode voltage clamp assay; type: cell-based; method in brief: as §2
[21] = target: T4, GABA-A receptor; alpha-2/beta-3/gamma-2 (Homo sapiens); assay: Modulation of recombinant GABA alpha2beta3gamma2 receptor (unknown origin) expressed in Xenopus laevis oocytes assessed as change in GABA-induced EC(3 to 6) current at 100 nM by two-electrode voltage clamp assay; type: cell-based; method in brief: as §2
[22] = Cytotoxicity against HEK293T cells assessed as viable cells measured after 18 hrs by CellTiter-Glo assay; type: cell-based, HEK-293T; conditions: human, read-out: LD50
Method in brief: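 HEK293T cells were exposed to compound for 18 h (n = 4). Viable cells were quantified with CellTiter-Glo, and LD50 was derived.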

Liver [23] = assay: Metabolic stability in human liver microsomes assessed as compound remaining at 4 uM measured after 30 mins in presence of NADPH by LC-MS/MS analysis; type: ADME, microsome; conditions: 0.5 h; method in brief: as §4
[24] = target: T2, GABA-A receptor; alpha-3/beta-3/gamma-2 (Homo sapiens); assay: Modulation of recombinant GABA alpha3beta3gamma2 receptor (unknown origin) expressed in Xenopus laevis oocytes assessed as change in GABA-induced EC(3 to 6) current at 10 uM by two-electrode voltage clamp assay; type: cell-based; method in brief: as §2
Mus musculus [25] = assay: Toxicity in Swiss mouse assessed as change in motor coordination by measuring number of falls from the rotating rod at 10 mg/kg, ip administered 30 mins prior to testing measured for 2 mins by rotarod test relative to control; type: organism-based; conditions: in vivo; method in brief: as §3
Rattus norvegicus [26] = assay: Anxiolytic like activity in water-deprived Sprague-Dawley rat assessed as increase in water drinking time during punished period at 30 mg/kg, po administered 30 prior to testing by Vogel conflict test relative to vehicle control; type: functional; method in brief: as §1
[27] = Total plasma concentration in Sprague-Dawley rat at 10 mg/kg, po measured after 30 mins by LC-MS/MS analysis; type: ADME, organism-based; method in brief: as §5
[28] = Total plasma concentration in Sprague-Dawley rat at 10 mg/kg, po measured after 15 mins by LC-MS/MS analysis; type: ADME, organism-based; method in brief: as §5

CNC1=Nc2ccc(Cl)cc2C(c2ccccc2)=[N+]([O-])C1 [CHLORDIAZEPOXIDE]
Activity (Rattus norvegicus [1]): Non-Toxic

C#Cc1ccc2c(c1)C(c1ccccn1)=NCc1c(C(=O)OCC)ncn1-2
Activity [2]: 134%
Activity [3]: 158%
Activity [4]: 195%
Activity (Mus musculus [5]): Toxic
Activity [6]: Dose-dependent effect
Stability (Liver [7]): 58%
concentration at 2 h [8]: < 12.2 nM
Activity (Mus musculus [9]): Active
Activity [10]: Dose-dependent effect
Drug metabolism (Brain): 10 nM
Activity [11]: 119%
Activity [12]: Dose-dependent effect
Activity [13]: 178%
concentration at 1 h [14]: < 12.2 nM
Activity [15]: 147%
concentration at 2 h [16]: < 12.2 nM
Activity [17]: 207%
Stability (Liver [18]): 57%
Activity [19]: 244%
Activity [20]: Dose-dependent effect
Activity [21]: 111%
CC50 at 18 h [22]: > 100 µM
Stability (Liver [23]): 86%
Activity [24]: 305%
Activity (Mus musculus [25]): Toxic
Activity (Rattus norvegicus [26]): inactive
concentration at 0.5 h [27]: < 12.2 nM
concentration at 0.25 h [28]: < 12.2 nM
